Laboratory results from ChEMBL document CHEMBL4007441, “Novel Design of Heptad Amphiphiles To Enhance Cell Selectivity, Salt Resistance, Antibiofilm Properties and Their Membrane-Disruptive Mechanism” (J Med Chem, 2017).
Active and inactive are the calls of the source.

Key:
RAW264.7 [1] = test: Downregulation of LPS-induced IL-6 mRNA expression in mouse RAW264.7 cells at 10 mg/L after 18 hrs by real-time PCR analysis; type: functional, cell-based
How it was run: (§1)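 qRT-PCR: RAW264.7 cells were stimulated with LPS (100 ng/mL) with or without peptide at 10 mg/L for 18 h at 37 °C. Total RNA was taken up with TRIzol. Transcript levels were normalized to GAPDH and expressed as fold change versus untreated cells. Three experiments, triplicates each.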

Lipopolysaccharide (LPS) [2] = test: Binding affinity to Pseudomonas aeruginosa ATCC 27853 LPS by SPR spectroscopic analysis
How it was run: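 Biacore SPR. Peptides were amine-coupled to CM5 chips at 20 µg/mL in 10 mM acetate pH 6.0, giving about 1300 RU. LPS at 3.125–12.5 µg/mL in 20 mM Tris/100 mM NaCl pH 7.4 was flowed at 10 µL/min. Surfaces were regenerated with 50 mM NaOH plus 0.05% SDS. Three independent runs.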

Pseudomonas aeruginosa [3] = test: Drug uptake in Pseudomonas aeruginosa ATCC 27853 treated with FITC-labeled compound at MIC after 30 mins by confocal fluorescence microscopy; type: ADME; conditions: 0.5 h
How it was run: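 Cells were pelleted at 5,000 g for 5 min, washed three times in PBS, smeared and imaged by confocal microscopy with 488 nm excitation.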

Pseudomonas aeruginosa [4] = test: Antibiofilm activity in Pseudomonas aeruginosa ATCC 27853 assessed as reduction in biomass after 24 hrs by crystal violet staining-based method; type: functional
How it was run: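 Overnight culture was diluted 1:100 and grown 24 h at 37 °C to form biofilms. Loose cells were removed and fresh broth added with peptide at 1×, 4× or 8× MIC for another 24 h. Biofilms were stained with 0.1% crystal violet for 10 min, washed, and dye extracted in 95% ethanol before reading absorbance. Results are % of untreated biofilm; three repeats in duplicate, mean ± SD.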

Pseudomonas aeruginosa [5] = test: Antibacterial activity against Pseudomonas aeruginosa ATCC 27853 assessed as induction of outer membrane permeabilization by measuring NPN uptake by spectrofluorophotometric analysis; type: functional
How it was run: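 Exponential-phase cells were washed in HEPES pH 7.4 with 5 mM glucose and diluted to about 10^5 CFU/mL. NPN was added at 10 µM final, then peptide at varying concentrations. Fluorescence (ex 350/em 420 nm) was followed to plateau. Values are % NPN uptake relative to polymyxin B at 10 mg/L (100%). Three experiments, duplicates.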

Pseudomonas aeruginosa [6] = test: Antibacterial activity against Pseudomonas aeruginosa ATCC 27853 after 18 hrs in presence of FeCl3 by broth microdilution method; type: functional; conditions: ATCC 27853, 18 h
How it was run: (§2)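 Broth microdilution MIC against ATCC 27853 in Mueller-Hinton broth with added salt at final concentrations: NaCl 150 mM, KCl 4.5 mM, NH4Cl 6 µM, ZnCl2 8 µM, FeCl3 4 µM. Inoculum about 1 × 10^6 CFU/mL from exponential phase, mixed 1:1 with two-fold peptide dilutions. MIC read as no visible turbidity after 18 h at 37 °C.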

RAW264.7 [7] = test: Inhibition of LPS-induced iNOS expression in mouse RAW264.7 cells at 10 mg/L after 18 hrs by Western blot analysis; type: functional, cell-based
How it was run: (§3)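 Western blot of RAW264.7 lysates after 18 h with LPS at 100 ng/mL, with or without peptide at 10 mg/L. Lysates were run on 8% or 12% SDS-PAGE, transferred to PVDF and blocked in 5% milk/TBST. Primary antibodies were applied at 4 °C overnight, then HRP secondary and ECL detection. β-actin was the loading control.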

Pseudomonas aeruginosa [8] = test: Antibacterial activity against Pseudomonas aeruginosa ATCC 27853 after 18 hrs in presence of NaCl by broth microdilution method; type: functional; conditions: ATCC 27853, 18 h; how it was run: as §2
Pseudomonas aeruginosa [9] = test: Antibacterial activity against Pseudomonas aeruginosa CICC 10419 after 18 hrs by broth microdilution method; type: functional; conditions: CICC 10419, 18 h
How it was run: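 Broth microdilution in Mueller-Hinton broth. Exponential-phase bacteria (37 °C, 220 rpm shaking) were diluted to about 1 × 10^6 CFU/mL and mixed 1:1 with two-fold serial peptide dilutions. MIC is the lowest concentration with no visible turbidity after 18 h at 37 °C. Controls were uninoculated MHB and untreated culture. Run at least three times, two replicates each.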

RAW264.7 [10] = test: Downregulation of LPS-induced IL-1beta mRNA expression in mouse RAW264.7 cells at 10 mg/L after 18 hrs by real-time PCR analysis; type: functional, cell-based; how it was run: as §1
RAW264.7 [11] = test: Downregulation of LPS-induced TNF-alpha level in mouse RAW264.7 cells at 10 mg/L after 18 hrs by ELISA; type: functional, cell-based
How it was run: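 ELISA of secreted TNF-α in culture medium of RAW264.7 cells treated 18 h with LPS 100 ng/mL alone or with peptide at 10 mg/L. Samples were run in duplicate; release was normalized to untreated controls.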

RAW264.7 [12] = test: Inhibition of LPS-induced IkappaB-alpha protein degradation in mouse RAW264.7 cells at 10 mg/L after 18 hrs by Western blot analysis; type: functional, cell-based; how it was run: as §3
Pseudomonas aeruginosa [13] = test: Antibacterial activity against Pseudomonas aeruginosa 25349 clinical isolate after 18 hrs by broth microdilution method; type: functional; conditions: Pseudomonas aeruginosa, 25349, 18 h
RAW264.7 [14] = test: Downregulation of LPS-induced TNF-alpha mRNA expression in mouse RAW264.7 cells at 10 mg/L after 18 hrs by real-time PCR analysis; type: functional, cell-based; how it was run: as §1
RAW264.7 [15] = test: Inhibition of LPS-induced TLR4 negative regulation in mouse RAW264.7 cells at 10 mg/L after 18 hrs by Western blot analysis; type: functional, cell-based; how it was run: as §3
Pseudomonas aeruginosa [16] = test: Antibacterial activity against gentamicin-resistant Pseudomonas aeruginosa 11421 after 18 hrs by broth microdilution method; type: functional; conditions: Pseudomonas aeruginosa, 11421, 18 h
How it was run: (§4)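 Broth microdilution in Mueller-Hinton broth. Exponential-phase bacteria (37 °C, 220 rpm shaking) were diluted to about 1 × 10^6 CFU/mL and mixed 1:1 with two-fold serial peptide dilutions. Controls were uninoculated MHB and untreated culture. Run at least three times, two replicates each.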

Lipopolysaccharide (LPS) [17] = test: Inhibition of BODIPY-TR-cadaverine binding to Pseudomonas aeruginosa 10 LPS by fluorescence spectrophotometric analysis
Pseudomonas aeruginosa [18] = test: Antibacterial activity against Pseudomonas aeruginosa ATCC 27853 after 18 hrs in presence of KCl by broth microdilution method; type: functional; conditions: ATCC 27853, 18 h; how it was run: as §2
Pseudomonas aeruginosa [19] = test: Antibacterial activity against ciprofloxacin-resistant Pseudomonas aeruginosa 11411 after 18 hrs by broth microdilution method; type: functional; conditions: Pseudomonas aeruginosa, 11411, 18 h; how it was run: as §4
Pseudomonas aeruginosa [20] = test: Antibacterial activity against Pseudomonas aeruginosa ATCC 27853 after 18 hrs in presence of MgCl2 by broth microdilution method; type: functional; conditions: ATCC 27853, 18 h
How it was run: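 Broth microdilution MIC in MHB against the reference strain. About 1 × 10^6 CFU/mL exponential-phase inoculum mixed 1:1 with two-fold peptide dilutions in medium containing 1 mM MgCl2 (final). Lowest concentration with no visible turbidity after 18 h at 37 °C.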

RAW264.7 [21] = test: Cytotoxicity in mouse RAW264.7 cells after 24 hrs by MTT assay; type: cell-based; conditions: raw264.7, 24 h

H-LRRLRRRWWWRRRLRRL-NH2
256 µg/mL: CC10 (RAW264.7 [21])
4 µg/mL: MIC (Pseudomonas aeruginosa [6]) | MIC (Pseudomonas aeruginosa [13]) | MIC (Pseudomonas aeruginosa [18]) | MIC (Pseudomonas aeruginosa [19])
Active: Drug uptake (Pseudomonas aeruginosa [3])
active: Activity (RAW264.7 [1]) | Activity (Lipopolysaccharide (LPS) [2]) Dose-dependent effect | Activity (Pseudomonas aeruginosa [4]) Dose-dependent effect | Activity (Pseudomonas aeruginosa [5]) Dose-dependent effect | inhibition (RAW264.7 [7]) | Activity (RAW264.7 [10]) | Activity (RAW264.7 [11]) | inhibition (RAW264.7 [12]) | Activity (RAW264.7 [14]) | inhibition (RAW264.7 [15]) | Activity (Lipopolysaccharide (LPS) [17]) Dose-dependent effect
8 µg/mL: MIC (Pseudomonas aeruginosa [8]) | MIC (Pseudomonas aeruginosa [9]) | MIC (Pseudomonas aeruginosa [16])
16 µg/mL: MIC (Pseudomonas aeruginosa [20])

H-LRRLRRRWWRRRLRRL-NH2
Active: Drug uptake (Pseudomonas aeruginosa [3])
16 µg/mL: MIC (Pseudomonas aeruginosa [8]) | MIC (Pseudomonas aeruginosa [9]) | MIC (Pseudomonas aeruginosa [13]) | MIC (Pseudomonas aeruginosa [16])
128 µg/mL: CC10 (RAW264.7 [21])
8 µg/mL: MIC (Pseudomonas aeruginosa [6]) | MIC (Pseudomonas aeruginosa [18]) | MIC (Pseudomonas aeruginosa [19])
32 µg/mL: MIC (Pseudomonas aeruginosa [20])
active: Activity (RAW264.7 [1]) | Activity (Lipopolysaccharide (LPS) [2]) Dose-dependent effect | Activity (Pseudomonas aeruginosa [4]) Dose-dependent effect | Activity (Pseudomonas aeruginosa [5]) Dose-dependent effect | inhibition (RAW264.7 [7]) | Activity (RAW264.7 [10]) | Activity (RAW264.7 [11]) | inhibition (RAW264.7 [12]) | Activity (RAW264.7 [14]) | inhibition (RAW264.7 [15]) | Activity (Lipopolysaccharide (LPS) [17]) Dose-dependent effect
